Experimental data published in ChEMBL document CHEMBL1152768, “4-Benzyloxy-gamma-sultone derivatives: discovery of a novel family of non-nucleoside inhibitors of human cytomegalovirus and varicella zoster virus” (J Med Chem, 2009).

Legend:
[1] = Cytotoxicity against human HEL cells assessed as reduction of growth after 3 days; format: cell-based
Method in brief: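 HEL cells were seeded at 5 × 10³ cells/well and grown 24 h before compound was added at different concentrations. After 3 days at 37 °C, cells were counted with a Coulter counter. CC50, the concentration halving growth relative to untreated controls, was read from plots of cell number (% of control) against concentration.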

[2] = system: Human betaherpesvirus 5; assay: Antiviral activity against HCMV Davis infected in human HEL cells assessed inhibition of virus-induced cytopathicity after 7 days postinfection; format: functional, organism-based; settings: Human betaherpesvirus 5, Davis, 168 h
Method in brief: (§1)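 HEL fibroblasts were infected at 100 PFU. After 2 h, residual virus was removed and medium with test compound was added at several concentrations, in duplicate. Cells were incubated 7 days at 37 °C, fixed with ethanol and stained with Giemsa.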

[3] = system: Human alphaherpesvirus 3; assay: Antiviral activity against thymidine kinase expressing Varicella zoster virus Oka infected in human HEL cells assessed reduction in viral plaque formation; format: functional, organism-based; settings: Human alphaherpesvirus 3, Oka
Method in brief: (§2)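 Confluent HEL cell monolayers were inoculated with VZV at 20 PFU per well. Residual virus was removed after 2 h, and compound was added at varying concentrations, in duplicate.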

[4] = Cytotoxicity against human HEL cells assessed as morphological alteration after 3 days; format: cell-based
Method in brief: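 HEL cultures were examined under the microscope. MCC was recorded as the compound concentration causing a microscopically detectable alteration of normal cell morphology.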

[5] = system: Human alphaherpesvirus 3; assay: Antiviral activity against thymidine kinase deficient Varicella zoster virus 07/1 infected in human HEL cells assessed reduction in viral plaque formation; format: functional, organism-based; settings: Human alphaherpesvirus 3, HEL; method in brief: as §2
[6] = system: Human betaherpesvirus 5; assay: Antiviral activity against HCMV AD169 infected in human HEL cells assessed inhibition of virus-induced cytopathicity after 7 days postinfection; format: functional, organism-based; settings: Human betaherpesvirus 5, AD169, HEL, 168 h; method in brief: as §1

SMILES | EC50 [2] [µM] | EC50 [3] [µM] | EC50 [5] [µM] | EC50 [6] [µM] | CC50 at 72 h [1] [µM] | MCC at 72 h [4] [µM]
CCC1(Cc2ccccc2)OS(=O)(=O)CC1=O (configuration not stated) | 400 | 10 | 10.5 | > 400 | 200 | > 100
CCC1(Cc2ccccc2)OS(=O)(=O)C=C1OCC#N (racemic) | 235 | 199 | 199 | > 80 | > 200 | > 400
CCC1(Cc2ccccc2)OS(=O)(=O)C=C1OCC1CCCCC1 (racemic) | > 200 | 20 | 7 | > 200 | > 200 | ≥ 200
CC(C)CC1(Cc2ccccc2)OS(=O)(=O)C=C1OCc1ccccc1 (racemic) | > 400 | > 80 | > 80 | > 400 | 102 | ≥ 80
CC1(C(c2ccccc2)c2ccccc2)OS(=O)(=O)C=C1OCc1ccccc1 (racemic) | > 400 | > 80 | > 80 | > 80 | 200 | ≥ 400
CCC1(Cc2ccccc2)OS(=O)(=O)C=C1OCc1ccc(C)cc1 (racemic) | 5.9 | 6.4 | 5.9 | 7.2 | 41.5 | ≥ 16
CCC1(Cc2ccccc2)OS(=O)(=O)C=C1OCc1ccc(C(C)(C)C)cc1 (racemic) | ≥ 5 | 6.4 | 7.3 | 20 | 200 | ≥ 400
CCCC1(Cc2ccccc2)OS(=O)(=O)C=C1OCc1ccccc1 (racemic) | > 400 | > 80 | > 400 | > 400 | 200 | ≥ 400
CC(C)C1(Cc2ccccc2)OS(=O)(=O)C=C1OCc1ccccc1 (racemic) | > 400 | > 80 | > 16 | > 400 | 200 | ≥ 80
CCC1(Cc2ccccc2)OS(=O)(=O)C=C1OS(=O)(=O)c1ccc(C)cc1 (racemic) | > 80 | > 80 | > 80 | > 80 | 109 | 400
CCC1(Cc2ccccc2)OS(=O)(=O)C=C1OCc1ccc(C(F)(F)F)cc1 (racemic) | 8 | 7.7 | 6.7 | 12 | 99 | ≥ 16
CCC1(Cc2ccccc2)OS(=O)(=O)C=C1OCCCCc1ccccc1 (racemic) | 7.8 | 6.2 | > 20 | > 3.2 | 99 | ≥ 20
CCC1(Cc2ccccc2)OS(=O)(=O)C=C1OCCCCCCc1ccccc1 (racemic) | 6.4 | 8.7 | 8.4 | < 3.2 | < 200 | ≥ 20
CC1(Cc2ccccc2)OS(=O)(=O)C=C1OCc1ccccc1 (racemic) | > 200 | 306 | > 400 | > 200 | 68 | > 400
CCC1(Cc2ccccc2)OS(=O)(=O)C=C1OCC(=O)OC (racemic) | > 400 | > 400 | > 400 | > 400 | > 200 | > 400
CCC1(Cc2ccccc2)OS(=O)(=O)C=C1OC(c1ccccc1)c1ccccc1 (racemic) | > 400 | > 80 | > 80 | > 400 | > 200 | ≥ 80
CCC1(Cc2ccccc2)OS(=O)(=O)C=C1OCc1ccc(Br)cc1 (racemic) | 6 | 8.3 | 6.3 | 10 | 171 | 80
O=c1[nH]c(=O)n([C@H]2C[C@H](O)[C@@H](CO)O2)cc1/C=C/Br [BRIVUDINE] | – | 0.015 | 140 | – | 600 | > 150

Continued, in another order:

EC50 [2] [µM] | EC50 [3] [µM] | EC50 [5] [µM] | EC50 [6] [µM] | SMILES | CC50 at 72 h [1] [µM] | MCC at 72 h [4] [µM]
> 80 | 37 | 32 | > 80 | CCC1(Cc2ccccc2)OS(=O)(=O)C=C1NCc1ccccc1 (configuration not stated) | 92 | ≥ 80
234 | 175 | 155 | > 400 | CCC1(CC)OS(=O)(=O)C=C1OCc1ccccc1 | 200 | > 400
> 400 | 168 | 285 | > 400 | CCC1(Cc2ccccc2)OS(=O)(=O)C=C1OC (racemic) | > 200 | > 400
> 80 | 59 | 52 | > 80 | CCC1(Cc2ccccc2)OS(=O)(=O)C=C1OCC=C(C)C (racemic) | 112 | 400
8 | 7.3 | 6.7 | > 16 | CCC1(Cc2ccccc2)OS(=O)(=O)C=C1OCc1cccc(Cl)c1 (racemic) | 50 | ≥ 20
> 80 | 80 | 54 | > 400 | CCC1(Cc2ccccc2)OS(=O)(=O)C=C1OCc1ccc([N+](=O)[O-])cc1 (racemic) | < 200 | ≥ 80
> 80 | 80 | > 16 | > 400 | O=S1(=O)C=C(OCc2ccccc2)C2(CCc3ccccc3C2)O1 (racemic) | 131 | ≥ 80
> 400 | > 16 | > 16 | > 400 | C=CCOC1=CS(=O)(=O)OC1(CC)Cc1ccccc1 (racemic) | > 200 | 80
7.2 | > 3.2 | > 3.2 | 6.5 | CCC1(Cc2ccccc2)OS(=O)(=O)C=C1OCc1ccc(Cl)c(Cl)c1 (racemic) | 36.7 | ≥ 20
8.7 | > 3.2 | 6.5 | 9 | CCC1(Cc2ccccc2)OS(=O)(=O)C=C1OCCCc1ccccc1 (racemic) | 133 | ≥ 20
179 | > 400 | > 400 | > 400 | CCC1(Cc2ccccc2)OS(=O)(=O)C=C1OC(=O)c1ccccc1 (racemic) | > 200 | > 400
